This is an account of results in ChEMBL document CHEMBL2069182, “Discovery and optimization of a novel series of GPR142 agonists for the treatment of type 2 diabetes mellitus” (Bioorg Med Chem Lett, 2012).

The target of data set [1] is T1, Probable G-protein coupled receptor 142 (Homo sapiens, UniProt Q7Z601).
T1 sequence (Q7Z601 whole entry): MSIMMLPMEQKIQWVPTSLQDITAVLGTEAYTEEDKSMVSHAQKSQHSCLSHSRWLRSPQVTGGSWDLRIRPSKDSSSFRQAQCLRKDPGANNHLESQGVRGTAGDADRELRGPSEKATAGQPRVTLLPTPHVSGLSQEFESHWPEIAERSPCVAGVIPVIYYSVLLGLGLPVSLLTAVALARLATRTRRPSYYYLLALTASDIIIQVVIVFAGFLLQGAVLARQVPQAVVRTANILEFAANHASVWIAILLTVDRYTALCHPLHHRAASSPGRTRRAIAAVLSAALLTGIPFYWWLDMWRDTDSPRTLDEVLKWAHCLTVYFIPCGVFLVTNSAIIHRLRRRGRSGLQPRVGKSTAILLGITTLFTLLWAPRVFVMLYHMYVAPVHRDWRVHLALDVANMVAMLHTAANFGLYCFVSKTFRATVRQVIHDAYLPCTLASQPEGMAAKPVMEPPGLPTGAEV
The experiment in a line: Agonist activity at human GPR142 expressed in HEK293 cells assessed as inositol phosphate accumulation using [3H]-inositol after 1 hr by scintillation counting. In kind it is functional, cell-based. The method in brief: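 HEK293 cells plated at 25,000/well, next day (80–90% confluent) transfected with 100 ng receptor plasmid per well by Lipofectamine; after 6 h switched to inositol-free DMEM/10% dialyzed FCS with 1 µCi/mL [3H]-inositol overnight. Washed in HBSS, then compound dilutions (DMSO) in HBSS/0.01% BSA plus 10 mM LiCl, 37 °C, 1 h. Lysed in ice-cold 20 mM formic acid, 4 °C 5 h, then yttrium silicate SPA beads, scintillation counting. Emax as % of maximal response to 10 mM tryptophan.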

Data set [2] has as its target T2, Probable G-protein coupled receptor 142 (Homo sapiens) (UniProt Q7Z601).
T2 sequence (whole entry): T1 sequence (Q7Z601 whole entry)
The experiment in a line: Agonist activity at human GPR142 expressed in HEK293 cells assessed as inositol phosphate accumulation using [3H]-inositol after 1 hr by scintillation counting relative to tryptophan. In kind it is functional, cell-based. The method in brief:
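HEK293 cells on poly-D-lysine were transfected next day with 100 ng receptor plasmid/well, then labelled overnight with 1 µCi/mL [3H]-inositol in inositol-free DMEM/10% dialyzed FCS. Cells got graded compound in HBSS/0.01% BSA with 10 mM LiCl for 1 h at 37 °C. They were lysed in ice-cold 20 mM formic acid and counted with yttrium silicate SPA beads. EC50 given; Emax as % of maximal tryptophan response at 10 mM.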

Another data set has as its target CYP3A4 (Homo sapiens, UniProt P08684). In words: Inhibition of CYP3A4 at 3 uM. The format is ADME.
A further data set has as its target CYP2D6 (Homo sapiens, UniProt P10635). In words: Inhibition of CYP2D6 at 3 uM. The format is ADME.
Data set [3] concerns the target T1, Probable G-protein coupled receptor 142. The experiment in a line: Agonist activity at human GPR142 expressed in HEK293 cells assessed as inositol phosphate accumulation using [3H]-inositol after 1 hr by scintillation counting in presence of human serum. The format is functional, cell-based. The method in brief: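 Same transfected HEK293 [3H]-inositol IP accumulation protocol as buffer assay, but compound incubation (10 mM LiCl, 37 °C, 1 h) run in 100% human serum instead of HBSS/0.01% BSA. Formic acid lysis, SPA bead scintillation read-out. Emax expressed as % of maximal 10 mM tryptophan response.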

Data set [4] has as its target T2, Probable G-protein coupled receptor 142 (Homo sapiens). The experiment in a line: Agonist activity at human GPR142 expressed in HEK293 cells assessed as inositol phosphate accumulation using [3H]-inositol after 1 hr by scintillation counting in presence of human serum relative to tryptophan. In kind it is functional, cell-based. In a few lines:
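Transiently transfected HEK293 cells were labelled overnight with 1 µCi/mL tritiated inositol, then given graded compound in 100% human serum (in place of HBSS/0.01% BSA) with 10 mM LiCl for 1 h at 37 °C. Lysis was in ice-cold 20 mM formic acid, with SPA-bead scintillation read-out. EC50 given; Emax as % of maximal tryptophan response.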

The nature of data set [5]: Induction of insulin secretion in mouse pancreatic islets in presence of 16.7 mM of glucose. In kind it is functional. The note with it: Pancreatic islet. The method in brief: (§1)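 Isolated mouse islets stimulated in 16.7 mM glucose with 0.625% HSA and 1% DMSO; insulin secretion measured, Emax reported as percentage.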
Data set [6] is described as follows: Induction of insulin secretion in mouse pancreatic islets in presence of 16.7 mM of glucose relative to control. The format is functional. The note with it: Pancreatic islet. In a few lines:
as §1

The target of data set [7] is T3, Probable G-protein coupled receptor 142 (Mus musculus, UniProt Q7TQN9).
T3 sequence (Q7TQN9 whole entry): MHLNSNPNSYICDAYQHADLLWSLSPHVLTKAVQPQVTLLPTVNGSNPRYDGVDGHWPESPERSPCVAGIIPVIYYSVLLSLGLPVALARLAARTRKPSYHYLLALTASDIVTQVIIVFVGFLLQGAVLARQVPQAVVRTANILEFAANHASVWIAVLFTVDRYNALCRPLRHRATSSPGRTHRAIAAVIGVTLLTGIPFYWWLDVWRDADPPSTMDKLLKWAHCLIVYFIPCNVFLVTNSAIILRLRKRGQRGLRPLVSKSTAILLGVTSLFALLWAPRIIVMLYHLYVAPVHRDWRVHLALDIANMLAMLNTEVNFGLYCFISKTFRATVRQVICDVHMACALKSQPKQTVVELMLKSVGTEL
In words: Agonist activity at mouse GPR142 assessed as inositol phosphate accumulation. In kind it is functional.

CYP2D6, sequence (P10635 whole entry): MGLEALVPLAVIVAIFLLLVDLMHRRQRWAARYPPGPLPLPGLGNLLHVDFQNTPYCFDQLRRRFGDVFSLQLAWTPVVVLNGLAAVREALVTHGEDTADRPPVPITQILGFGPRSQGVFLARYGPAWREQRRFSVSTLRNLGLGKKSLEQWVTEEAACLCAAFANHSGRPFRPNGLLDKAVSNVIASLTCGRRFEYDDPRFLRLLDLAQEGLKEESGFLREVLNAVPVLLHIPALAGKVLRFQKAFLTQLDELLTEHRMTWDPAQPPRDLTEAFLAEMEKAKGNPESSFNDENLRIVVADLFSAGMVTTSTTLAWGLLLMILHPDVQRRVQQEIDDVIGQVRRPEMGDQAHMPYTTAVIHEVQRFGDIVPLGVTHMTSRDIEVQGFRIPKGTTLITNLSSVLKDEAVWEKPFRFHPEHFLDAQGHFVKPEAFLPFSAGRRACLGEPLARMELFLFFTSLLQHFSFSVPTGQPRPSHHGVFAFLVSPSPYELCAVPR
CYP3A4, sequence (P08684 whole entry): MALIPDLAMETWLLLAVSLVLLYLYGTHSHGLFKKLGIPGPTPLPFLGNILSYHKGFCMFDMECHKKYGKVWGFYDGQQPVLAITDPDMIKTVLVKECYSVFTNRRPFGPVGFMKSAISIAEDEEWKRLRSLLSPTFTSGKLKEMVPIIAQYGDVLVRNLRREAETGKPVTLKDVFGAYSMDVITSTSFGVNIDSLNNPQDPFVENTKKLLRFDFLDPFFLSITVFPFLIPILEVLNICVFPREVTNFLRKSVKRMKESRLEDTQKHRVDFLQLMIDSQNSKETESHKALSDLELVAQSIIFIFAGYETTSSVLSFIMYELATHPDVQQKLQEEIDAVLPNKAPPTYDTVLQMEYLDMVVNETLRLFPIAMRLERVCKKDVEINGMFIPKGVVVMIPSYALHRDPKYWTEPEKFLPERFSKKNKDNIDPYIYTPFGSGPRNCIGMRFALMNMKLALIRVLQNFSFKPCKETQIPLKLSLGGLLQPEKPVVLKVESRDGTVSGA

On to `N[C@H](C(=O)Nc1cc(-c2ccncc2)c[nH]c1=O)c1ccccc1`, for which the EC50 (usually the concentration needed to bring the measured effect to its halfway point) in [1] was above 33000 nM.
Take `O=C(Nc1cc(-c2ccncc2)c[nH]c1=O)[C@H](Cc1ccccc1)NCC1CC1`: the EC50 in [1] amounted to 760 nM. Also, in data set [2], the Emax (usually the greatest response seen or fitted, relative to the assay's reference) worked out at 106%.
Taken in the same sequence, the figures for `COc1ccc(C[C@H](N)C(=O)Nc2cc(-c3ccncc3)c[nH]c2=O)cc1` were 25000 nM and 40%.
`O=C(Nc1ccccc1)[C@H](Cc1ccccc1)NCc1cscn1`: in data set [1], the EC50 was 3300 nM. The inhibition – broadly, the share of the control response that was lost under treatment – at 3 µM stood at 24% on CYP3A4 and 36% on CYP2D6.
As for `O=C(Nc1cc(-c2ccncc2)c[nH]c1=O)[C@H](Cc1ccccc1)NCc1ccccc1`, the concentration giving a half-maximal response (EC50) in data set [1] worked out at 830 nM. In addition, in data set [2], the maximal effect (Emax) was 97%.
As for `O=C(Nc1cccc(-c2ccncc2)c1)[C@H](Cc1ccccc1)NCc1cscn1`, the 50% effective concentration (EC50) is 67 nM in data set [1] and 970 nM in [3]. The inhibition at 3 µM on CYP3A4 turned out to be 97%; against CYP2D6, 95%.
Consider `COc1ccc(NC(=O)[C@H](Cc2ccccc2)NCc2cscn2)cc1-c1ccncc1`, for which the concentration for a half-maximal effect (EC50) in data set [1] was 240 nM; in data set [3], 980 nM.
`N[C@@H](Cc1cccc(Cl)c1)C(=O)Nc1cc(-c2ccncc2)c[nH]c1=O`: the EC50 in data set [1] was above 33000 nM. The maximal effect (Emax) in data set [2] amounted to 50%.
`Cn1ccc(-c2cccc(NC(=O)[C@H](Cc3ccccc3)NCc3cscn3)c2)n1`: the EC50 in data set [1] was 1900 nM. Also, the inhibition at 3 µM against CYP3A4 worked out at 30%; against CYP2D6 it was 12%.
Turning to `O=C(Nc1cc(-c2ccncc2)c[nH]c1=O)[C@H](Cc1ccccc1)NCc1cscn1`, the EC50 in data set [1] stood at 93 nM; in [3], 500 nM; in [5], 2700 nM. Moreover, the results for the Emax in data set [2], in data set [4] and in [6] were 120%, 100% and 88%, respectively. Besides, the inhibition at 3 µM against CYP3A4 came to 97%; at CYP2D6, 95%.
Take `O=C(Nc1cc(-c2ccncc2)c[nH]c1=O)[C@H](Cc1ccccc1)NCCc1ccccc1`: in data set [1], the concentration giving a half-maximal response (EC50) was 780 nM. Further, the Emax in data set [2] was determined as 67%.
Taken in the same sequence, the figures for `N#Cc1ccc(C[C@H](N)C(=O)Nc2cc(-c3ccncc3)c[nH]c2=O)cc1` were 4600 nM and 79%.
Taken in the same sequence, the figures for `N[C@@H](CC1CCCCC1)C(=O)Nc1cc(-c2ccncc2)c[nH]c1=O` were above 33000 nM and 30%.
Taken in the same sequence, the figures for `N[C@H](Cc1ccccc1)C(=O)Nc1cc(-c2ccncc2)c[nH]c1=O` were 13000 nM and 93%.
For the compound `N[C@@H](Cc1ccccc1Cl)C(=O)Nc1cc(-c2ccncc2)c[nH]c1=O`, in data set [1], the EC50 is above 33000 nM. Further, the maximal response (Emax) in [2] came out at 42%.
Regarding `O=C(Nc1cc(-c2ccn[nH]2)c[nH]c1=O)[C@H](Cc1ccccc1)NCc1cscn1`, in data set [1], the concentration giving a half-maximal response (EC50) is 200 nM. For the same compound, the inhibition at 3 µM against CYP3A4 was found to be 18%; at CYP2D6, 29%.
For the compound `Cn1cc(-c2cccc(NC(=O)[C@H](Cc3ccccc3)NCc3cscn3)c2)cn1`, the concentration for a half-maximal effect (EC50) in data set [1] came out at 180 nM. Besides, the inhibition at 3 µM was determined as 36% at CYP3A4 and 42% at CYP2D6.
As to `O=C(CCc1ccccc1)Nc1cc(-c2ccncc2)c[nH]c1=O`, the EC50 in data set [1] is above 33000 nM.
On to `COc1ccc(-c2ccncc2)cc1NC(=O)[C@H](Cc1ccccc1)NCc1cscn1`, for which the results for the EC50 in [1] and in data set [3] were 89 nM and 1000 nM, respectively.
On to `N[C@@H](Cc1ccc(F)cc1)C(=O)Nc1cc(-c2ccncc2)c[nH]c1=O`, for which the concentration giving a half-maximal response (EC50) in data set [1] was determined as 4200 nM. For the same compound, in data set [2], the maximal response (Emax) worked out at 102%.
For `O=C(Nc1nccc(-c2ccncc2)n1)[C@H](Cc1ccccc1)NCc1cscn1`, the EC50 in data set [1] is 360 nM; in [3], 290 nM.
For the compound `O=C(Nc1cccc(-c2cn[nH]c2)c1)[C@H](Cc1ccccc1)NCc1cscn1`, the EC50 in data set [1] amounted to 180 nM. Besides, the inhibition at 3 µM stood at 82% against CYP3A4 and 90% at CYP2D6.
For the compound `NCC(=O)Nc1cc(-c2ccncc2)c[nH]c1=O`, the concentration giving a half-maximal response (EC50) in data set [1] is above 33000 nM.
Turning to `Cc1cc(-c2cccc(NC(=O)[C@H](Cc3ccccc3)NCc3cscn3)c2)ccn1`, the concentration giving a half-maximal response (EC50) in data set [1] is 52 nM. The inhibition at 3 µM on CYP3A4 was 63%; against CYP2D6 it was 74%.
In the case of `O=C(Nc1cccc(-c2ccccc2)c1)[C@H](Cc1ccccc1)NCc1cscn1`, the half-maximal effective concentration (EC50) in [1] came to 640 nM. Moreover, the figures for the inhibition at 3 µM on CYP3A4 and at CYP2D6 were 57% and 46%, respectively.
As for `CC(=O)N[C@@H](Cc1ccccc1)C(=O)Nc1cc(-c2ccncc2)c[nH]c1=O`, the concentration for a half-maximal effect (EC50) in [1] was above 33000 nM.
For the compound `Nc1cc(-c2cccc(NC(=O)[C@H](Cc3ccccc3)NCc3cscn3)c2)ccn1`, the half-maximal effective concentration (EC50) in data set [1] was determined as 210 nM. Moreover, the inhibition at 3 µM on CYP3A4 was 38%; on CYP2D6, 42%.
As to `N[C@@H](Cc1ccc(Cl)cc1)C(=O)Nc1cc(-c2ccncc2)c[nH]c1=O`, in data set [1], the 50% effective concentration (EC50) was 3800 nM. For the same compound, the maximal effect (Emax) in data set [2] is 105%.
Consider `O=C(Nc1cccc(-c2cc[nH]n2)c1)[C@H](Cc1ccccc1)NCc1cscn1`, for which the EC50 in [1] amounted to 67 nM. Further, the inhibition at 3 µM stood at 59% against CYP3A4 and 36% at CYP2D6.
Consider `N[C@@H](Cc1ccccc1)C(=O)Nc1cc(-c2ccncc2)c[nH]c1=O`, for which the EC50 in data set [1] was determined as 4800 nM; in data set [7], 1400 nM. The Emax in [2] turned out to be 115%.
As for `Cn1cc(-c2c[nH]c(=O)c(NC(=O)[C@H](Cc3ccccc3)NCc3cscn3)c2)cn1`, in data set [1], the concentration for a half-maximal effect (EC50) was 230 nM. The inhibition at 3 µM was determined as 24% on CYP3A4 and 21% at CYP2D6.
On to `Cc1ccc(C[C@H](N)C(=O)Nc2cc(-c3ccncc3)c[nH]c2=O)cc1`, for which, in data set [1], the half-maximal effective concentration (EC50) worked out at 6600 nM. Also, in data set [2], the maximal response (Emax) amounted to 73%.
As to `COc1cc(NC(=O)[C@H](Cc2ccccc2)NCc2cscn2)cc(-c2ccncc2)c1`, the EC50 in data set [1] worked out at 53 nM; in data set [3] it was 810 nM.
